Measurements collected from several papers.
Lines come from different studies, so protocols differ. In brackets after ≈: the same amount, converted by molar mass.

For O=c1[nH]c2sc(-c3ccc(F)cc3)cc2c(=O)n1O, the inhibition was -12% (Human betaherpesvirus 5; viral replication, inhibitor; 10 µM, 7 days).
N.N.[Cl][Pt][Cl] gave an IC50 of 64 µM (CCD-18Co; cell growth or viability, MTS; 72 h).
Nc1nc(O)c2ncn(COC(CO)CO)c2n1 gave an EC50 of 1.6 µM (Human betaherpesvirus 5; viral replication, inhibitor; HFF).
The IC90 of CCCCCCC#Cc1cncc(-c2nnc(SCc3ccc([N+](=O)[O-])o3)n2C2CC2)c1 is reported as 0.13 µM (Mycobacterium tuberculosis; microbial growth; ERDMAN).
Nc1ncnc2c([C@@H]3N[C@H](CO)[C@@H](O)[C@H]3O)c[nH]c12 gave an inhibition of 102% (human respiratory syncytial virus; viral replication, inhibitor; MA104; 28.4 µM).
The IC50 of CCCCCCC#Cc1cncc(-c2nnc(SCc3ccc(Cl)cc3)n2C)c1 is reported as 0.85 µM (Mycobacterium tuberculosis; microbial growth).
Cc1csc2c(=O)n(O)c(=O)[nH]c12 has an inhibition of 33% (Human betaherpesvirus 5; viral replication, inhibitor; 10 µM, 7 days).
CCOC(=O)C1=C(N)N(c2ccc(C(=O)OCC)cc2)C(O)=C(C#N)C12C(=O)Nc1ccccc12 (centres unmarked) gave a viability of 7.8% (HepG2; cell growth or viability, MTT; 100 µM, 24 h).
CN1CC[C@]23c4c5ccc(O)c4O[C@H]2[C@@H](O)C=C[C@H]3[C@H]1C5 gave an ED50 of 7.63 mg/kg (thermal pain; rat; intraperitoneal).
With CCN1CCc2c(sc3[nH]c(=O)n(O)c(=O)c23)C1 the inhibition was -4.8% (Human betaherpesvirus 5; viral replication, inhibitor; 10 µM, 7 days).
CO[C@H]1/C=C/O[C@@]2(C)Oc3c(C)c(O)c4c(O)c(c(/C=N/N5CCN(C)CC5)c(O)c4c3C2=O)NC(=O)/C(C)=C\C=C\[C@H](C)[C@H](O)[C@@H](C)[C@@H](O)[C@@H](C)[C@H](OC(C)=O)[C@@H]1C gave an IC50 of 0.031 µM (Mycobacterium tuberculosis; microbial growth; ERDMAN).
The MIC of COC(=O)c1cc(-c2cccc(NC(=O)Nc3ccc(Cl)cc3Cl)c2)on1 is reported as 0.5 µg/mL (≈ 1.23 µM) (Mycobacterium tuberculosis; microbial growth; ATCC27294 H37RV; 7 days).
With NNC(=O)c1ccncc1 the IC50 was 0.12 µM (Mycobacterium tuberculosis; microbial growth).
For O=c1[nH]c2cc(-c3ccc(Cl)cc3)sc2c(=O)n1O, the inhibition was 70% (Human betaherpesvirus 5; viral replication, inhibitor; 10 µM, 7 days).
